# From ChEMBL document CHEMBL1177857, “Functionalized aurones as inducers of NAD(P)H:quinone oxidoreductase 1 that activate AhR/XRE and Nrf2/ARE signaling pathways: synthesis, evaluation and SAR” (Eur J Med Chem, 2010)
# The source made the active and inactive calls. The rule behind the calls is not given here.
# Legend:
# [1] = Cytotoxicity against mouse Hepa-1c1c7 cells assessed as cell survival at 5 uM after 48 hrs by MTT assay; assay type: cell-based; conditions: read-out: Activity
# How it was run: (§1)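 MTT (0.5 mg/ml) added for 3 h at 37 °C, formazan dissolved in DMSO and read at 590 nm. Survival (%) = (A treated − A blank)/(A untreated − A blank) × 100.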
# CYP1A1 [2] = biological target: T1, CYP1A1 (Mus musculus, UniProt P30561); test: Induction of Ah receptor in mouse Hepa-1c1c7 cells assessed as induction of CYP1A1 activity at 10 uM after 48 hrs by EROD assay relative to control; assay type: cell-based; conditions: probe ethoxyresorufin (EROD), read-out: FC
# T1 sequence (P30561 whole entry): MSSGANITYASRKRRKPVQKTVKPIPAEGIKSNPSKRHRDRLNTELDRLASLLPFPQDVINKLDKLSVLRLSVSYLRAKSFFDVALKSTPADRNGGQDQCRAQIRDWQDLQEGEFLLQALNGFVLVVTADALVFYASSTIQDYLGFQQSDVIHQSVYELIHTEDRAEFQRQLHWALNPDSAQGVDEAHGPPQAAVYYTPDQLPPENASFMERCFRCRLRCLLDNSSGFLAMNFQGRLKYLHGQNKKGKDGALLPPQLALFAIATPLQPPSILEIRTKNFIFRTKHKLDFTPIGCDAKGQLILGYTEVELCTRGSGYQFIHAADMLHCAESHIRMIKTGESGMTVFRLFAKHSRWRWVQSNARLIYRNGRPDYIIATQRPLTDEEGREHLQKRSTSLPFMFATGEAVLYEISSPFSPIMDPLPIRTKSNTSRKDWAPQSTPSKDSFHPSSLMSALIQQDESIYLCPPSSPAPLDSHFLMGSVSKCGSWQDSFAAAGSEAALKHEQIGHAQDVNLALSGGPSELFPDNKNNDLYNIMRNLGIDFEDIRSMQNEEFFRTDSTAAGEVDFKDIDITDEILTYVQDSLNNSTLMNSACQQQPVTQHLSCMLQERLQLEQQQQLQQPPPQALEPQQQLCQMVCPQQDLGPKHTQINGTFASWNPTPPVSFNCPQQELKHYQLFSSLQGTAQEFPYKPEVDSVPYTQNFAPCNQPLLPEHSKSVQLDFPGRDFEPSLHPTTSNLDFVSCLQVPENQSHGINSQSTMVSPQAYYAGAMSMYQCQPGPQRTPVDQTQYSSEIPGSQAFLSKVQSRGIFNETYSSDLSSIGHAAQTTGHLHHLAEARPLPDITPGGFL
# How it was run: (§2)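 Hepa1c1c7 cells at 10⁴/well grown 24 h, then given compound at one fixed concentration for 48 h. After a PBS wash, cells incubated 40 min at 37 °C with 5 µM 7-ethoxyresorufin plus 2 mM salicylamide. Resorufin fluorescence read at ex 530/em 590 nm. Fold induction = (F cells+compound − F blank)/(F control − F blank); mean ± SD, n = 3.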
# [3] = Induction of NQO1 activity in mouse Hepa-1c1c7 cells at 5 uM after 48 hrs relative to control
# [4] = Induction of NQO1 activity in mouse Hepa-1c1c7 cells at 1 uM after 48 hrs relative to control
# [5] = Cytotoxicity against mouse Hepa-1c1c7 cells assessed as cell survival at 25 uM after 48 hrs by MTT assay; assay type: cell-based; conditions: read-out: Activity; how it was run: as §1
# CYP1A1 [6] = biological target: T1, CYP1A1; test: Induction of Ah receptor in mouse Hepa-1c1c7 cells assessed as induction of CYP1A1 activity at 25 uM after 48 hrs by EROD assay relative to control; assay type: cell-based; conditions: probe ethoxyresorufin (EROD), read-out: FC; how it was run: as §2
# [7] = Induction of NQO1 activity in mouse Hepa-1c1c7 cells at 25 uM after 48 hrs relative to control
# CYP1A1 [8] = biological target: T1, CYP1A1; test: Induction of Ah receptor in mouse Hepa-1c1c7 cells assessed as induction of CYP1A1 activity at 5 uM after 48 hrs by EROD assay relative to control; assay type: cell-based; conditions: probe ethoxyresorufin (EROD), read-out: FC; how it was run: as §2
# Hepa-1c1c7 [9] = test: Induction of human NQO1 gene expression in mouse Hepa-1c1c7 cells co-transfected with pGL3-ARE at 10 to 25 uM after 24 hrs by luciferase reporter gene assay; assay type: functional, cell-based
# How it was run: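 Hepa1c1c7 cells at about 50% confluency co-transfected with pGL3-ARE firefly luciferase (human NQO1 ARE) and pRL-CMV Renilla as transfection control. After 24 h, cells exposed to compound (10 or 25 µM). Dual luciferase read-out expressed as fold over control; mean ± SD of 3 independent transfections, t-test.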
# Hepa-1c1c7 [10] = test: Induction of TrxR activity in mouse Hepa-1c1c7 cells at 10 uM after 24 hrs; assay type: cell-based
# How it was run: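 Hepa1c1c7 cells treated with compound at 10 µM for 24 h. Digitonin/EDTA lysate (25 µg) incubated 20 min at 37 °C with 85 mM HEPES pH 7.6, 0.3 mM insulin, 660 µM NADPH, 2.5 mM EDTA and 5 µM human thioredoxin. Reaction quenched with DTNB in guanidine; A412 read, minus no-thioredoxin background. Fold versus control, mean ± SEM, n = 3.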
# [11] = biological target: NAD(P)H dehydrogenase [quinone] 1 (Homo sapiens) (UniProt P15559); test: Induction of […] NQO1 activity in mutant mouse BPrc1 cells assessed as concentration require for 2 fold induction after 48 hrs; assay type: cell-based
# Sequence of NAD(P)H dehydrogenase [quinone] 1 (Homo sapiens) (P15559 whole entry): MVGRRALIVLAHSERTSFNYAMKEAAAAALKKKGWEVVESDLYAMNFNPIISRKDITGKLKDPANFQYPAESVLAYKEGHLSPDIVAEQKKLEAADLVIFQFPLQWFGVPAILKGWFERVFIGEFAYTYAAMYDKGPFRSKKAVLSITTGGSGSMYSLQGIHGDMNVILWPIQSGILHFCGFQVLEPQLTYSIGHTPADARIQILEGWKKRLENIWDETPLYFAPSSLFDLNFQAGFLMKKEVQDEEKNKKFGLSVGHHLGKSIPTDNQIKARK
# How it was run: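 Mutant Hepa1c1c7 line (Bp^rc1, defective Ah-receptor pathway) seeded at 10⁴ cells/well for 24 h, then exposed to compound for 48 h; final DMSO ≤0.5%. Cells lysed with 0.8% digitonin/2 mM EDTA. NQO1 read by menadione-driven MTT reduction (NADP, glucose-6-phosphate regenerating system, FAD, pH 7.4), stopped after 5 min with dicoumarol, A590. Activity taken relative to blank and control wells; CD = concentration doubling basal activity; mean ± SD of 3 determinations.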
fold change (FC) [3],fold change (FC) [7],SMILES,"viability at 48 h, 5 µM [1]","viability at 48 h, 25 µM [5]",other results
2.43,,O=C1Oc2ccc(O)cc2/C1=C/c1ccccc1O,115%,,"fold induction at 48 h, 10 µM (CYP1A1 [2]): 1.12"
1.2,2.07,COc1cc(OC)c2c(c1)O/C(=C\c1cccc(O)c1)C2=O,104%,100%,"fold induction at 48 h, 25 µM (CYP1A1 [6]): 1.16"
1.45,2.11,O=C1/C(=C/c2ccccc2O)Oc2cc(O)ccc21,113%,102%,"fold induction at 48 h, 25 µM (CYP1A1 [6]): 1.07"
2.65,,O=C1/C(=C/c2ccccc2O)Oc2ccc(O)cc21,99%,104%,"fold induction at 48 h, 10 µM (CYP1A1 [2]): 2.01"
5.6,,COc1cc(OC)c2c(c1)O/C(=C\c1ccccc1Cl)C2=O,105%,,"fold induction at 48 h, 5 µM (CYP1A1 [8]): 1.55"
1.55,,COc1cc(OC)c2c(c1)OC(Cc1ccccc1O)C2=O (stereo not drawn),102%,,Activity (Hepa-1c1c7 [9]): inactive; Activity (Hepa-1c1c7 [10]): inactive
2.53,,COc1cc(OC)c2c(c1)O/C(=C\c1cccc(O)c1O)C2=O,88%,,"fold induction at 48 h, 10 µM (CYP1A1 [2]): 0.97"
4.68,,O=C1/C(=C/c2cccc(Cl)c2)Oc2ccc(O)cc21,101%,,"fold induction at 48 h, 10 µM (CYP1A1 [2]): 2.95"
2.15,,COc1cccc(/C=C2\Oc3cc(O)cc(O)c3C2=O)c1,112%,,"fold induction at 48 h, 10 µM (CYP1A1 [2]): 1.13"
1.59,0.9,Cc1ccc(/C=C2\Oc3cc(O)ccc3C2=O)cc1,98%,100%,
1.23,1.95,O=C1/C(=C/c2ccc(O)cc2)Oc2cc(O)cc(O)c21,105%,98%,"fold induction at 48 h, 25 µM (CYP1A1 [6]): 1.05"
4.47,,COc1cc(OC)c2c(c1)O/C(=C\c1cccc(F)c1)C2=O,89%,,"fold induction at 48 h, 5 µM (CYP1A1 [8]): 1.48"
1.3,1.6,O=C1Oc2ccc(O)cc2/C1=C/c1ccc(O)cc1,111%,101%,
0.91,1.59,COc1cccc(/C=C2\Oc3cc(OC)cc(OC)c3C2=O)c1,100%,103%,
0.46,0.61,COc1ccccc1/C=C1\Oc2cc(O)ccc2C1=O,95%,96%,
1.45,1.71,O=C1/C(=C/c2cccc(Cl)c2)Oc2cc(O)cc(O)c21,96%,86%,
1.15,1.37,O=C1Oc2ccc(O)cc2/C1=C/c1ccccc1,89%,94%,
1.8,1.9,COc1cc(OC)c2c(c1)O/C(=C\c1cccnc1)C2=O,94%,98%,

# The remaining lines, values behind:
SMILES,fold change (FC) [3],fold change (FC) [7],"viability at 48 h, 5 µM [1]","viability at 48 h, 25 µM [5]",other results
COc1cc(OC)c2c(c1)O/C(=C\c1ccccc1F)C2=O,,,66%,,fold change (FC) [4]: 2.6
O=C1/C(=C/c2cccc(Cl)c2)Oc2cc(O)ccc21,2.85,,111%,98%,"fold induction at 48 h, 10 µM (CYP1A1 [2]): 1.05"
COc1cc(OC)c2c(c1)O/C(=C\c1ccncc1)C2=O,1.82,4.5,101%,110%,"fold induction at 48 h, 25 µM (CYP1A1 [6]): 1.73"
COc1cc(OC)c2c(c1)OC(=O)/C2=C\c1ccccc1,1.43,2.1,100%,96%,"fold induction at 48 h, 25 µM (CYP1A1 [6]): 1.04"
COc1cc(OC)c2c(c1)O/C(=C\c1ccc(F)cc1)C2=O,,,93%,,fold change (FC) [4]: 2.16
O=C1/C(=C/c2ccccc2Cl)Oc2cc(O)cc(O)c21,2.64,,101%,,"fold induction at 48 h, 10 µM (CYP1A1 [2]): 1.18"
COc1cc(OC)c2c(c1)OC(=O)/C2=C\c1ccccc1OC,1.79,3.57,118%,107%,"fold induction at 48 h, 25 µM (CYP1A1 [6]): 1.03"
O=C1Oc2ccc(O)cc2/C1=C/c1ccc(Cl)cc1,2.49,,90%,,"fold induction at 48 h, 10 µM (CYP1A1 [2]): 1.04"
COc1cc(OC)c2c(c1)O/C(=C\c1cccc(Cl)c1)C2=O,3.98,,103%,,"fold induction at 48 h, 5 µM (CYP1A1 [8]): 1.18"
O=C1/C(=C/c2cccc(O)c2)Oc2cc(O)ccc21,1.64,2.92,112%,106%,"fold induction at 48 h, 25 µM (CYP1A1 [6]): 1.08"
O=c1cc(-c2ccccc2)oc2ccc3ccccc3c12,,,,,Activity [11]: inactive
COc1cc(OC)c2c(c1)OC(=O)/C2=C\c1ccccc1Cl,2.12,,90%,,"fold induction at 48 h, 10 µM (CYP1A1 [2]): 0.97"
O=C1/C(=C/c2ccccc2)Oc2cc(O)ccc21,1.14,1.85,115%,110%,
O=C1/C(=C/c2ccccc2F)Oc2cc(O)cc(O)c21,2.2,,110%,96%,"fold induction at 48 h, 10 µM (CYP1A1 [2]): 1"
COc1cc(OC)c2c(c1)O/C(=C\c1ccccn1)C2=O,2.26,,92%,,"fold induction at 48 h, 10 µM (CYP1A1 [2]): 0.98"
O=C1/C(=C/c2ccccc2Cl)Oc2cc(O)ccc21,1.02,1.3,120%,117%,
O=C1/C(=C/c2ccc(Cl)cc2)Oc2cc(O)ccc21 [6-HYDROXY-4'-CHLORO AURONE],1.51,2.55,120%,,"fold induction at 48 h, 25 µM (CYP1A1 [6]): 1.24"
COc1cc(/C=C2\Oc3cc(O)cc(O)c3C2=O)ccc1O,1.53,2.54,97%,98%,"fold induction at 48 h, 25 µM (CYP1A1 [6]): 1.06"
COc1ccccc1/C=C1\Oc2ccc(O)cc2C1=O,3.1,,97%,95%,"fold induction at 48 h, 25 µM (CYP1A1 [6]): 1.68"
